This note sets out measurements from ChEMBL document CHEMBL1131577, “Auxiliary agents for the peroral administration of peptide and protein drugs: synthesis and evaluation of novel pepstatin analogues” (J Med Chem, 1998).

The target of the assay is Pepsin A (Homo sapiens, UniProt P0DJD9). As to the kind of experiment: Inhibitory activity against pepsin as oxidation of o-phenylenediamine by Horse radish peroxidase (Pepsin sensitive). The method, boiled down: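 Pepsin (1 mg, 40 units, per mL of 0.05 N HCl, freshly prepared) mixed with test compound serially diluted 1:2 in DMSO, then 37.5 µg horseradish peroxidase in 0.05 N HCl added; incubated 2 h at 37 °C, then diluted 1:2 in 0.05 N HCl. Residual peroxidase oxidation of o-phenylenediamine (phosphate buffer pH 6.5, H2O2) ran 10 min at room temperature, read at 492 nm. Pepstatin dilutions served as reference.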
Pepsin A, sequence (P0DJD9 whole entry): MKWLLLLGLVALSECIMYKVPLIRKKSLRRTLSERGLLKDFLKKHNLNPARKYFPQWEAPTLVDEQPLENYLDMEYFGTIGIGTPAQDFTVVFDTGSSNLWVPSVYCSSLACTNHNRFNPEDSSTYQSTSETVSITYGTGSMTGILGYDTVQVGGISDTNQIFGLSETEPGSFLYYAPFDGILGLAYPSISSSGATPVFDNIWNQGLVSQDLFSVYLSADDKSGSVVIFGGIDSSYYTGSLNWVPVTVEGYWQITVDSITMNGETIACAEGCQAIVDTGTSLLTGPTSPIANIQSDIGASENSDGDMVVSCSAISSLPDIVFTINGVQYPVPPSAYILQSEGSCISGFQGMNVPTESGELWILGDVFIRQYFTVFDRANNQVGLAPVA

As to `CCCCCCC(O)[C@H](CC(C)C)NC(=O)[C@@H](NC(=O)[C@@H](NC(=O)OC(C)(C)C)C(C)C)C(C)C` (stereo not given in full), the IC50 (in general, the concentration that gives 50% inhibition) turned out to be 830 nM.

For the compound `CC(C)CC(=O)N[C@H](C(=O)N[C@H](C(=O)N[C@@H](CC(C)C)[C@@H](O)CC(=O)N[C@@H](C)C(=O)N[C@@H](CC(C)C)[C@@H](O)CC(=O)O)C(C)C)C(C)C` [PEPSTATIN], it took 59 nM to reach half-maximal inhibition (IC50).

On to `CCCCC(O)[C@H](CCC)NC(=O)[C@@H](NC(=O)[C@@H](NC(=O)OC(C)(C)C)C(C)C)C(C)C` (stereo not given in full), for which the IC50 stood at 910 nM.

With `CCCCCCCCC(O)[C@H](CC(C)C)NC(=O)[C@@H](NC(=O)[C@@H](NC(=O)OC(C)(C)C)C(C)C)C(C)C` (stereo not given in full), half-maximal inhibition (IC50) required 790 nM.

`CCCCCCCCC(O)[C@H](CCC)NC(=O)[C@@H](NC(=O)[C@@H](NC(=O)OC(C)(C)C)C(C)C)C(C)C` (stereo not given in full) returned an IC50 of 1070 nM.

With `CCCCCCC(O)[C@H](CCC)NC(=O)[C@@H](NC(=O)[C@@H](NC(=O)OC(C)(C)C)C(C)C)C(C)C` (stereo not given in full), the IC50 came to 700 nM.

In turn, `CCCCC(O)[C@@H](NC(=O)[C@@H](NC(=O)[C@@H](NC(=O)OC(C)(C)C)C(C)C)C(C)C)[C@@H](C)CC` (stereo not given in full) came in with an IC50 of 33000 nM.

Consider `CCCCCCCCC(O)[C@@H](NC(=O)[C@@H](NC(=O)[C@@H](NC(=O)OC(C)(C)C)C(C)C)C(C)C)[C@@H](C)CC` (stereo not given in full), for which the IC50 turned out to be 15000 nM. Compared with the last compound, the IC50 is about 2.2-fold lower.

`CCCCCCC(O)[C@@H](NC(=O)[C@@H](NC(=O)[C@@H](NC(=O)OC(C)(C)C)C(C)C)C(C)C)[C@@H](C)CC` (stereo not given in full) returned an IC50 of 27000 nM. Against the preceding compound, the IC50 is about 1.8-fold higher.

The compound `CCCCC(O)[C@H](CC(C)C)NC(=O)[C@@H](NC(=O)[C@@H](NC(=O)OC(C)(C)C)C(C)C)C(C)C` (stereo not given in full) gave an IC50 of 1240 nM.
